# Screening data (PubChem)
# This is a sample that favours compounds with a hit; in the whole collection about 2.6% have one here.
# HTRA1 inh – HTRA1 (human) protease inhibition; recombinant HTRA1, FP-rhodamine activity-based probe, fluorescence polarization; inhibition, % at 5.96 µM; 0.5% of 340,000 active; AID 504803; in the data active means inhibition above about 36%;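 further: 0% = enzyme with DMSO and 100% = wells lacking enzyme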
# Target sequence (Q92743 whole entry, looked up): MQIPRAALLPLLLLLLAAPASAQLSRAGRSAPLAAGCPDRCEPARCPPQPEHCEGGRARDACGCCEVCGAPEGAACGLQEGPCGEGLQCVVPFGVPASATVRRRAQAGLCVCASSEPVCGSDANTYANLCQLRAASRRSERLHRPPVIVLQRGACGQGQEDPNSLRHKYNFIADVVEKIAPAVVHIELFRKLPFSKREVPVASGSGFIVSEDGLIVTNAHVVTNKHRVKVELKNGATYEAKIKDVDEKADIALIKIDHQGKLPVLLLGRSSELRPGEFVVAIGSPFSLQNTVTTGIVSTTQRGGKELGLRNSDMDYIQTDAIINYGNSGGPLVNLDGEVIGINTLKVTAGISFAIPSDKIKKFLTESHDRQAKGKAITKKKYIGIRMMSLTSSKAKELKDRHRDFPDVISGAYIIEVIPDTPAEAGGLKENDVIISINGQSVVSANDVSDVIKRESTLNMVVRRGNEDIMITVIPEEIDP
# TCR-CD3 inh – inhibitors of human TCR-CD3 interaction. inhibition, % at 9.4 µM. TAMRA-labeled TCR probe fluorescence, biochemical. 0.37% of 360,000 active; in the data active means inhibition above about 19%;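 further: recombinant mutant TCR 2C K166C tagged with TAMRA read by polarization; 0% = receptor in buffer alone and 100% = receptor with positive control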
# PRMT1 FP inh – inhibitors of human PRMT1; Q99873; recombinant PRMT1, activity-based probe fluorescence polarization; inhibition, % at 2.79 µM; 1.3% of 370,000 active;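 active means inhibition above about 21% made by adding two undisclosed values, limit read from the data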
# SIAE primary – blocks human sialic acid acetylesterase; SIAE FP-Rh probe binding, fluorescence polarization; 0.69% of 370,000 active; inhibition, % at 9.66 µM; Q9HAT2;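 active means inhibition above a cutoff: mean of compounds within the control limits plus 3 SD of those, cut at about 17% in these data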;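 further: 0% = plate median of compound wells and 100% = probe without SIAE protein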
# ABHD4 inh – inhibits mouse alpha/beta hydrolase domain 4; 0.54% of 370,000 active; Q8VD66; inhibition, % at 8.92 µM; purified mABHD4, FP-Rh probe fluorescence polarization;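 active means inhibition exceeding the mean over every tested compound plus 3 SD, cut at about 30% in these data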;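 further: 0% = plate median of compound wells and 100% = S159A mutant with DMSO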
#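 Test system: mABHD4 protein; Read-out basis: % inhibition; Incubation: 45 min + 60 min at 25 °C; Repeats: single replicate; Technique: fluorescence polarization with parallel and perpendicular emission, 525/598 nm; Compound: 8.92 µM, single dose; Benchmarks: full inhibition S159A mutant plus DMSO, zero as sample-well median.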
# PRMT1 confirm – PRMT1 (human) inhibition, FP confirmation; shares compounds with PRMT1 FP inh; recombinant His-PRMT1, activity-based probe fluorescence polarization; 42% of 3,300 active; inhibition, % at 2.79 µM;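 active means mean inhibition across replicates above the hit cutoff derived for the earlier primary screen, cut at about 22% in these data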
# * marks the source's active call; other numbers are inactive results; . = no result shown.
SMILES,HTRA1 inh,TCR-CD3 inh,PRMT1 FP inh,SIAE primary,ABHD4 inh,PRMT1 confirm
COc1cc(NC(=O)C2CCCN(S(=O)(=O)c3ccc(Br)s3)C2)cc(OC)c1 (stereo not given),.,.,1,-16,-27,.
O=C(OCC#CCSc1nnc(-c2cccc3ccccc23)o1)c1ccccc1,.,.,2,-5,-15,.
Cc1nnc(SCC(=O)Nc2nccs2)n(N)c1=O,8,-2,-1,-4,3,.
CC(=O)Nc1ccc(C(CCCc2ccccc2)C2=CCCCC2)cc1 (stereo not given),.,.,2,-9,-22,.
CCOC(=O)CSC1=C(C#N)C(c2ccccc2F)C(C(C)=O)=C(C)N1 (stereo not given),-9,-2,0,7,-5,.
Cc1ccc(/C=c2\s/c(=C(/C#N)C(=O)N3CCCC3)n(Cc3ccco3)c2=O)s1,1,-5,26*,5,2,0
Cn1ccnc1SCC(=O)Nc1cccc(C(F)(F)F)c1,3,-5,-1,4,8,.
CN(C)c1ccc(S(=O)(=O)NCC(=O)NCc2ccccc2)cc1[N+](=O)[O-],2,3,27*,-1,2,26*
O=C(CCCCCN1C(=O)c2ccccc2C1=O)Nc1cccc(O)c1,3,6,-1,3,0,.
COc1ccc(NC(=O)CSc2ccc(-c3ccco3)nn2)cc1,-5,8,37*,12,19,54*
COC(=O)c1cccc(Cn2c(Cl)c(/C=N/Nc3ccccc3C)sc2=O)c1,-3,4,79*,4,4,1
C/C=C\C=C/C(=O)Nc1cccc(C2=NOC3(C2)C[C@@H](C(N)=O)N(C(=O)CCCCC)C3)c1 (stereo not given in full),-10,8,25*,-8,-6,65*
O=C(CSC1CC(=O)N(CCc2ccccc2)C1=O)Nc1cccc(Cl)c1 (stereo not given),-12,10,54*,8,-27,54*
COc1ccc(S[C@]2(C(=O)N3CCCC3)CC(=O)N(P(=O)(OC)OC)[C@@H]2c2ccc(OC)cc2)cc1,.,.,8,-7,-7,.
O=C1/C(=C/c2ccco2)Oc2c1ccc(O)c2CN1CCCCC1,6,-1,35*,4,20,47*
COc1ccc(N=c2scc(-c3ccc(OC)cc3)n2CCO)cc1,1,-2,36*,9,6,8
O=C(O)c1ccccc1C(=O)Nc1ccccc1,5,-16,-1,-5,-3,.
COc1ccccc1OCC(=O)N1CCCC(Nc2ccc(C)c(C)c2)C1 (stereo not given),2,-4,0,-2,-1,.
O=S(=O)([O-])CCC[n+]1c(SCCCS(=O)(=O)O)sc2ccc(Cl)cc21,-6,1,71*,6,-1,75*
CC(=O)c1sc2nc(C)c3c(c2c1N)CCCC3,.,-6,5,-1,4,.
CC(C)c1ccc(/C=N/n2c(COc3ccccc3)n[nH]c2=S)cc1,-18,-3,31*,4,-16,21
Nc1sccc1C(=O)NCc1ccccc1,.,-12,34*,-13,-22,16
CN(c1ccccc1)S(=O)(=O)c1ccc(NC(=O)c2nc(S(C)(=O)=O)ncc2Cl)cc1,-29,1,40*,-6,-10,49*
CC(C)n1nnnc1C1(C)Cn2nccc2C(=O)N1Cc1cccc(C(F)(F)F)c1 (stereo not given),.,.,1,3,5,.
CCN(CC)c1ccc2cc(C(C)=O)c(=O)oc2c1,-1,2,-24,4,-4,.
SMILES,HTRA1 inh,TCR-CD3 inh,PRMT1 FP inh,SIAE primary,ABHD4 inh,PRMT1 confirm
Cc1cccc2cc3c(N)c(C(=O)N4CCOCC4)sc3nc12,-13,4,36*,-4,-7,12
CCOC(=O)[C@@]12CCC3=C1N(CCC3)C(=O)[C@H](CC(=O)NCCc1ccccc1OC)C2,.,.,4,4,2,.
CCNc1nc(NCC)n2c(SCC(=O)Nc3ccccc3OC(F)F)nnc2n1,-9,3,-3,-5,4,.
O=C(c1ccc(F)cc1)N1CCN(S(=O)(=O)c2ccc3c(c2)OCCO3)CC1,-3,-2,2,5,3,.
CC(=O)Nc1cccc(C(=O)/C=C/c2ccc(/C=C/C(=O)c3cccc(NC(C)=O)c3)cc2)c1,.,0,1,-12,-3,.
Nc1ccccc1Sc1ccc(C(=O)c2ccccc2C(=O)O)cc1[N+](=O)[O-],1,-12,72*,12,-12,19
O=C(O)CN1C(=O)C2C3CC(C2C1=O)C1C(c2ccc(F)cc2)c2sc(=O)[nH]c2SC31 (stereo not given),4,4,37*,2,-4,22*
O=[N+]([O-])c1ccc(S(=O)(=O)N2CCSC2c2ccco2)cc1 (stereo not given),3,-2,46*,6,6,33*
CC(C)C1Cc2[nH][nH]c(=O)c2C(C2CC2)O1 (stereo not given),.,-2,-2,6,2,.
O=C(c1ccc(Cl)c(Cl)c1)N1CCN(c2ccnc3cc(Cl)ccc23)CC1,.,.,-3,-5,-13,.
CC(C)c1ccc(NC(=O)CSc2nnc(-c3ccco3)n2C)cc1,.,.,4,0,0,.
O=C(O)Cn1c2ccccc2c2ccccc21,2,1,-3,10,2,.
CC(C)CCN1C(=O)COc2ccccc2C1c1nnnn1-c1ccc2c(c1)OCCO2 (stereo not given),.,.,4,-1,0,.
Cc1ccc(S(=O)(=O)N(C(=O)c2ccncc2)c2ccc(OC(=O)c3ccncc3)c3ccccc23)c(C)c1,2,.,.,.,.,.
CCOc1ccc(N(CC(=O)Nc2c(C)n(C)n(-c3ccccc3)c2=O)S(=O)(=O)c2ccc(C)c(C)c2)cc1,.,.,1,-1,-5,.
COc1ccc(C(=O)NN2C(=O)C3C4C=CC(O4)C3C2=O)cc1 (stereo not given),5,4,49*,0,-4,11
Fc1ccc(NC(=S)N2CCSC2c2cccs2)cc1 (stereo not given),2,-6,53*,6,-3,6
O=S1(=O)CC2c3ccccc3CN2CN1Cc1ccccc1 (stereo not given),.,.,-2,3,-1,.
O=C(OC12CCCN(C1)/C(=C/c1ccccc1)C2)C1CCCC1 (stereo not given),.,.,0,1,-3,.
C=Cc1ccc2c(c1)N(C)C(=C)S2,1,11,81*,4,12,61*
N#CC1=C(N)n2c(s/c(=C\c3cccs3)c2=O)=C(C#N)C1c1cccs1 (stereo not given),-13,-2,21,-16,-11,.
O=C(CN1CC[n+]2c(-c3cccs3)csc21)c1ccc(-c2ccccc2)cc1,-5,3,32*,-1,11,40*
O=C(Nc1ccc(S(=O)(=O)NC2=NCCCCC2)cc1)c1cccs1,-11,-8,70*,6,-3,-4
